In ChEMBL document CHEMBL1781932 (J Med Chem, 2011):
≈ marks a conversion by molar mass, not a printed value.

Assays:
Staphylococcus aureus [1] = assay: Antimicrobial activity against tetracycline-susceptible Staphylococcus aureus isolate 101 by CLSI dilution method; assay type: functional
[2] = Cmax in Sprague-Dawley rat at 1 mg/kg, iv administered as single dose measured after 24 to 48 hrs; assay type: ADME, organism-based; design: dose 1 mg/kg, route intravenous; settings: in vivo
Method in brief: (§1)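 Sprague-Dawley rats (n = 3) were fasted overnight (minimum 12 h) and given a single dose, iv 1 mg/kg or oral 10 mg/kg, in sterile water. Samples were taken over 24–48 h. PK parameters came from noncompartmental analysis.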

Staphylococcus aureus [3] = assay: Antimicrobial activity against tetracycline-resistant Staphylococcus aureus isolate 158 harboring tetK gene by CLSI dilution method; assay type: functional
Enterococcus faecalis [4] = assay: Antimicrobial activity against tetracycline-susceptible Enterococcus faecalis isolate 103 by CLSI dilution method; assay type: functional
Method in brief: (§2)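 Broth microdilution per CLSI in fresh cation-adjusted Mueller Hinton broth, kept at 4 °C before testing, with defibrinated horse blood added as appropriate. Strains were from ATCC. MIC in µg/mL. Runs were accepted when comparator antibiotics against ATCC quality-control strains fell within recommended ranges.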

Klebsiella pneumoniae [5] = assay: Antimicrobial activity against tetracycline-resistant Klebsiella pneumoniae isolate 153 harboring tetA gene by CLSI dilution method; assay type: functional
Escherichia coli [6] = assay: Antimicrobial activity against tetracycline-resistant Escherichia coli isolate 155 harboring tetA gene by CLSI dilution method; assay type: functional
Pseudomonas aeruginosa = assay: Antimicrobial activity against tetracycline-susceptible Pseudomonas aeruginosa isolate 111 by CLSI dilution method; assay type: functional; method in brief: as §2
Enterobacter cloacae = assay: Antimicrobial activity against tetracycline-susceptible Enterobacter cloacae isolate 108 by CLSI dilution method; assay type: functional; method in brief: as §2
Acinetobacter baumannii = assay: Antimicrobial activity against tetracycline-susceptible Acinetobacter baumannii isolate 110 by CLSI dilution method; assay type: functional; method in brief: as §2
Staphylococcus aureus [7] = assay: Antimicrobial activity against tetracycline-susceptible Staphylococcus aureus Smith isolate 100 infected in iv dosed mouse systemic infection model assessed as survival of mouse administered 60 mins post infection measured up to 48 hrs; assay type: functional; settings: Smith isolate 100, iv, read-out: PD50
Method in brief: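 Mouse septicemia model with S. aureus ATCC 13709 mixed with 5% mucin, given intraperitoneally at 2.1×10^6 cfu/mouse. Compound was dosed intravenously 60 min after infection at 0.3–30 mg/kg in sterile water, 6 mice/dose group, with untreated infection controls. Survival was followed over 48 h. PD50 was derived by Probit analysis with 95% CI.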

Staphylococcus aureus [8] = assay: Antimicrobial activity against tetracycline-susceptible Staphylococcus aureus Smith isolate 100 by CLSI dilution method; assay type: functional
Enterococcus faecalis [9] = assay: Antimicrobial activity against tetracycline-resistant Enterococcus faecalis isolate 159 harboring […] gene by CLSI dilution method; assay type: functional
Streptococcus pneumoniae [10] = assay: Antimicrobial activity against tetracycline-resistant Streptococcus pneumoniae isolate 160 harboring tetM gene by CLSI dilution method; assay type: functional
Klebsiella pneumoniae [11] = assay: Antimicrobial activity against tetracycline-susceptible Klebsiella pneumoniae isolate 109 by CLSI dilution method; assay type: functional; method in brief: as §2
[12] = Apparent volume of distribution in Sprague-Dawley rat at 1 mg/kg, iv administered as single dose measured after 24 to 48 hrs; settings: in vivo
[13] = Elimination half life in Sprague-Dawley rat at 1 mg/kg, iv administered as single dose; assay type: ADME, organism-based; design: dose 1 mg/kg, route intravenous; settings: in vivo, read-out: beta t1/2 (converted); method in brief: as §1
[14] = Clearance in Sprague-Dawley rat at 1 mg/kg, iv administered as single dose measured after 24 to 48 hrs; assay type: ADME, organism-based; design: dose 1 mg/kg, route intravenous; settings: in vivo; method in brief: as §1
Streptococcus pneumoniae [15] = assay: Antimicrobial activity against tetracycline-susceptible Streptococcus pneumoniae isolate 106 by CLSI dilution method; assay type: functional; method in brief: as §2
[16] = AUC (0 to infinity) in Sprague-Dawley rat at 1 mg/kg, iv administered as single dose measured after 24 to 48 hrs; assay type: ADME, organism-based; design: time infinity, dose 1 mg/kg, route intravenous; settings: plasma; method in brief: as §1
Staphylococcus aureus [17] = assay: Antimicrobial activity against tetracycline-susceptible Staphylococcus aureus Smith isolate 100 infected in po dosed mouse systemic infection model assessed as survival of mouse administered 60 mins post infection measured after 48 hrs; assay type: functional; settings: Smith isolate 100, po, read-out: PD50
Method in brief: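 Mouse septicemia model with S. aureus ATCC 13709 in 5% mucin, inoculated intraperitoneally at 2.1×10^6 cfu/mouse. Oral gavage dosing began 60 min post-infection at 0.3–30 mg/kg in sterile water, 6 mice/dose group, with untreated infection controls. Survival was assessed over 48 h. PD50 was obtained by Probit analysis with 95% CI.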

Escherichia coli [18] = assay: Antimicrobial activity against tetracycline-susceptible Escherichia coli isolate 107 by CLSI dilution method; assay type: functional; method in brief: as §2
Staphylococcus aureus [19] = assay: Antimicrobial activity against methicillin-, tetracycline-resistant Staphylococcus aureus isolate 161 harboring tetM gene by CLSI dilution method; assay type: functional
Rattus norvegicus = assay: Oral bioavailability in Sprague-Dawley rat at 10 mg/kg administered as single dose; assay type: ADME, organism-based; settings: in vivo; method in brief: as §1

Structure (SMILES) | MIC (Staphylococcus aureus [1]) [µg/mL] | Cmax [2] [ng/mL] | MIC (Staphylococcus aureus [3]) [µg/mL] | MIC (Enterococcus faecalis [4]) [µg/mL] | MIC (Klebsiella pneumoniae [5]) [µg/mL] | MIC (Escherichia coli [6]) [µg/mL] | MIC (Pseudomonas aeruginosa) [µg/mL] | MIC (Enterobacter cloacae) [µg/mL] | MIC (Acinetobacter baumannii) [µg/mL] | ED50 (Staphylococcus aureus [7]) [mg/kg] | MIC (Enterococcus faecalis [9]) [µg/mL] | MIC (Streptococcus pneumoniae [10]) [µg/mL] | MIC (Klebsiella pneumoniae [11]) [µg/mL] | Vd [12] [L/kg] | half-life [13] [h] | clearance [14] [mL/min/kg] | MIC (Streptococcus pneumoniae [15]) [µg/mL] | AUC(0-inf) [16] [ng·h/mL] | ED50 (Staphylococcus aureus [17]) [mg/kg] | MIC (Escherichia coli [18]) [µg/mL] | further results
COc1c2c(c(O)c3cc(CN4CCC4)ccc13)C(=O)C1=C(O)[C@]3(O)C(=O)C(C(N)=O)=C(O)[C@@H](N(C)C)[C@@H]3C[C@@H]1C2 | 0.0625 (≈ 0.111 µM) | 618 | 0.0625 (≈ 0.111 µM) | 0.0625 (≈ 0.111 µM) | 8 (≈ 14.2 µM) | 8 (≈ 14.2 µM) | 32 (≈ 56.8 µM) | 1 (≈ 1.77 µM) | 1 (≈ 1.77 µM) | 0.36 | 1 (≈ 1.77 µM) | 0.0625 (≈ 0.111 µM) | 1 (≈ 1.77 µM) | 4.65 | 5.26 | 10.2 | 0.0156 (≈ 0.0277 µM) | 1650 | > 20 | 0.25 (≈ 0.444 µM) | MIC (Staphylococcus aureus [8]): 0.0625 µg/mL (≈ 0.111 µM); MIC (Staphylococcus aureus [19]): 0.5 µg/mL (≈ 0.887 µM)
CN(C)[C@@H]1C(O)=C(C(N)=O)C(=O)[C@@]2(O)C(O)=C3C(=O)c4c(cc5ccc(CN6CC(F)C6)cc5c4O)C[C@H]3C[C@@H]12 | 0.5 (≈ 0.907 µM) | 814 | 0.5 (≈ 0.907 µM) | 0.5 (≈ 0.907 µM) | 16 (≈ 29 µM) | 8 (≈ 14.5 µM) | > 32 | 8 (≈ 14.5 µM) | 1 (≈ 1.81 µM) | 0.36 | 2 (≈ 3.63 µM) | 0.25 (≈ 0.453 µM) | 8 (≈ 14.5 µM) | 1.4 | 3.35 | 4.82 | 0.125 (≈ 0.227 µM) | 3460 | 12.2 | 2 (≈ 3.63 µM) | F (Rattus norvegicus): 18%; MIC (Staphylococcus aureus [19]): 2 µg/mL (≈ 3.63 µM)
